According to paper PMC12444810 (Chemmedchem, 2025):
Non-standard residues stand in square brackets, D forms with d. Residues, ends and D or L forms follow the SMILES beside them. *: point of attachment. Phe(4-F) = N[C@@H](Cc1ccc(F)cc1)C(=O)O; Cbz = O=C(OCc1ccccc1)*

Experiments:
[1] = test system: fusion protein of canine distemper virus; conditions: cited from earlier work
[2] = PAMPA passive membrane permeability; type: in vitro ADME; conditions: for passive membrane permeability, in words: 10 µM, 13 h incubation, triplicate
MeV‐F [3] = conditions: cited from earlier work; for IC50: reported value
Vero/SLAM cells = assay: CCK-8 cytotoxicity assay; type: cell-based; conditions: CCK-8 assay, 100 µM, 24 h; result in words
MeV‐F [4] = target: T1, MeV‐F (Measles virus, UniProt Q786F3); assay: Cell-to-cell fusion assay; type: cell-based; conditions: 0.5 µM peptide, triplicate (Figure S2)
T1 sequence (Q786F3 113-550 limits assumed): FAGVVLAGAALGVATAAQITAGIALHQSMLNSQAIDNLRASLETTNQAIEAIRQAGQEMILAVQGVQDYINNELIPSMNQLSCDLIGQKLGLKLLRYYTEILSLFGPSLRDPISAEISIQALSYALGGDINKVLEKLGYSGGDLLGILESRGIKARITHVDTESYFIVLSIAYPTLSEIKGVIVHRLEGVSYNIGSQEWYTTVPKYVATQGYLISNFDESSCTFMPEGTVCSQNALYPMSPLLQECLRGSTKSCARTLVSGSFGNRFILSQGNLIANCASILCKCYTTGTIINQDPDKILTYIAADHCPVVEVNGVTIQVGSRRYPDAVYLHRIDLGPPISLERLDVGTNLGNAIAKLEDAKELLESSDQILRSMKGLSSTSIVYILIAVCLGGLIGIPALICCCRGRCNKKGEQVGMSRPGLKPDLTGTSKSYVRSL
T1 sequence (Q786F3 24-112 limits assumed): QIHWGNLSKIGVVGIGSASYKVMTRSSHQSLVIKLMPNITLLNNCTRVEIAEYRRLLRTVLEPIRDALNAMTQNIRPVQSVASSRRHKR
Outline: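 Vero cells stably expressing human SLAM were transfected with plasmids encoding MeV‑F, MeV‑H and EGFP, then incubated with test compound for 24 h. Syncytium formation was judged by EGFP fluorescence imaging. Controls were cells without peptide and cells transfected with EGFP plasmid alone. Run in triplicate.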

[5] = test system: EGFP‐recombinant MeV (MeV‐EGFP); assay: Viral entry inhibition assay; type: cell-based, measles virus; conditions: ratio of IC50 values in the viral entry inhibition assay
Outline: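 Vero/hSLAM cells were infected with EGFP‑recombinant MeV in the presence of test compound for 1 h. Virus medium was removed and cells were kept 48 h in medium containing 100 µM of the parent fusion‑inhibitor peptide. Fluorescent infected cells were counted to give IC50, in triplicate. The ratio is taken against the parent peptide's IC50, measured under the same conditions.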

| SMILES | inhibition of canine distemper virus fusion protein [1] | passive membrane permeability, in words [2] | IC50 (MeV‐F [3]) [nM] | cytotoxicity to Vero/SLAM cells (Vero/SLAM cells) | inhibition of syncytia formation, comparison of the two compounds (MeV‐F [4]) | Papp at 13 h, 10 µM [2] [×10⁻⁶ cm/s] | enhancement in inhibitory activity compared to FIP [5] [fold] | inhibitory activity compared to the original FIP (MeV‐F [3]; authors' previous study) |
| --- | --- | --- | --- | --- | --- | --- | --- | --- |
| O=C(O)CNC(=O)[C@H](Cc1ccccc1)NC(=O)[C@@H](Cc1ccccc1)NC(=O)OCc1ccccc1 [FIP] (Cbz-[dF]-Phe-Gly-OH) | does not inhibit | negligible level of permeability | 1300 | did not exhibit cytotoxicity |  |  |  |  |
| NC(=O)CNC(=O)[C@H](Cc1ccc(F)cc1)NC(=O)[C@@H](Cc1ccccc1)NC(=O)OCc1ccccc1 [FIP‐F2pF‐NH2] (Cbz-[dF]-[Phe(4-F)]-Gly-NH2) |  |  |  | did not exhibit cytotoxicity | stronger inhibitor than FIP‐ZoF‐NH2 | 1.4 ± 0.1 | 23 |  |
| N=C(N)NCCC[C@@H](NC(=O)[C@H](Cc1ccccc1)NC(=O)[C@@H](Cc1ccccc1)NC(=O)OCc1ccccc1)C(N)=O [FIP‐G3r‐NH2] (Cbz-[dF]-Phe-[dR]-NH2) |  | did not passively permeate the lipid membrane | 210 | did not exhibit cytotoxicity |  |  |  |  |
| NC(=O)CNC(=O)[C@H](Cc1ccccc1)NC(=O)[C@@H](Cc1ccccc1)NC(=O)OCc1ccccc1 [FIP‐NH2] (Cbz-[dF]-Phe-Gly-NH2) |  |  |  |  |  | 1.2 ± 0.2 |  | slight improvement in inhibitory activity |
